From publication PMC10333676 (Redox Biology, 2023)

Tests used:
[1] = target: T1, Mutant Magnetospirillum gryphiswaldense cereblon isoform 4 (MsCI4^WW/FF) (Magnetospirillum gryphiswaldense, UniProt A4TVL0, W36F/W59F); conditions: read-out: published Kd of MANT-uracil to MsCI4^WW/FF; cited from earlier work
T1 sequence (A4TVL0 1-124 W36F/W59F): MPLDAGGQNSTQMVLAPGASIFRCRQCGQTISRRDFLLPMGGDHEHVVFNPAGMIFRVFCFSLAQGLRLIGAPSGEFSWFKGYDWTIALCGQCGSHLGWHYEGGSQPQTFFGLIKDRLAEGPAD

[2] = target: T1, Mutant Magnetospirillum gryphiswaldense cereblon isoform 4 (MsCI4^WW/FF); test: FRET-based competitive binding assay
In short: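 Competitive FRET binding used mutant cereblon isoform 4 (MsCI4WW/FF) with the reporter ligand MANT-uracil. Buffer was 20 mM Tris pH 7.5, 150 mM NaCl, 5 mM 2-mercaptoethanol, final DMSO ≤0.02%. Tryptophan was read at ex 295/em 350 nm and FRET emission at 440 nm. Ligands were titrated to reduce the FRET signal, with MANT-uracil autofluorescence as blank and thalidomide as positive control; triplicates.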

KEAP1 [3] = target: KEAP1 (Homo sapiens, UniProt Q14145); test: KEAP1 degradation in HepG2 cells by western blotting; type: cell-based; conditions: for reduction of KEAP1 level: HepG2, 1 μM, 6 h
Chain of KEAP1 (Homo sapiens, UniProt Q14145) (Q14145 whole entry): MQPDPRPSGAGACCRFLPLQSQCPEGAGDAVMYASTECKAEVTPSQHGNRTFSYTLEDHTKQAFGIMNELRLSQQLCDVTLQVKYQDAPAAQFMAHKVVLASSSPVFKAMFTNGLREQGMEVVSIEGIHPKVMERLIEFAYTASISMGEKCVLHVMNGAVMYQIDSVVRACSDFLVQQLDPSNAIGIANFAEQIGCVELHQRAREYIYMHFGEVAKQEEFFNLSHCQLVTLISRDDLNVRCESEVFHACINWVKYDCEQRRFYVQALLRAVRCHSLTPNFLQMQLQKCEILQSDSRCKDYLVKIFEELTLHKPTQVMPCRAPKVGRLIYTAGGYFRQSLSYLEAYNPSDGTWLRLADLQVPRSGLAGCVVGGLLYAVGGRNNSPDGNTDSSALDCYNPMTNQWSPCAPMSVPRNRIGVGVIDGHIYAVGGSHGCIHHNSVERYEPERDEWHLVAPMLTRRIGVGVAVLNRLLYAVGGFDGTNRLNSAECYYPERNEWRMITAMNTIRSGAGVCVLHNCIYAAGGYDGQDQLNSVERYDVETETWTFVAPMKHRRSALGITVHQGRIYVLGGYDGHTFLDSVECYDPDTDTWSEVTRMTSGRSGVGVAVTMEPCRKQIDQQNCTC
In short: (§1)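 CRBN-knockdown HepG2 clones were made with pGIPZ lentiviral shRNA (virus from transfected HEK293T, with 5 μg/mL polybrene) and GFP-FACS sorting. Lysates were western blotted and densitometry came from three independent experiments.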

KEAP1 [4] = target: T2, KEAP1 (Mus musculus, UniProt Q9Z2X8); test: KEAP1 degradation in AML12 cells by western blotting; type: cell-based
T2 sequence (Q9Z2X8 whole entry): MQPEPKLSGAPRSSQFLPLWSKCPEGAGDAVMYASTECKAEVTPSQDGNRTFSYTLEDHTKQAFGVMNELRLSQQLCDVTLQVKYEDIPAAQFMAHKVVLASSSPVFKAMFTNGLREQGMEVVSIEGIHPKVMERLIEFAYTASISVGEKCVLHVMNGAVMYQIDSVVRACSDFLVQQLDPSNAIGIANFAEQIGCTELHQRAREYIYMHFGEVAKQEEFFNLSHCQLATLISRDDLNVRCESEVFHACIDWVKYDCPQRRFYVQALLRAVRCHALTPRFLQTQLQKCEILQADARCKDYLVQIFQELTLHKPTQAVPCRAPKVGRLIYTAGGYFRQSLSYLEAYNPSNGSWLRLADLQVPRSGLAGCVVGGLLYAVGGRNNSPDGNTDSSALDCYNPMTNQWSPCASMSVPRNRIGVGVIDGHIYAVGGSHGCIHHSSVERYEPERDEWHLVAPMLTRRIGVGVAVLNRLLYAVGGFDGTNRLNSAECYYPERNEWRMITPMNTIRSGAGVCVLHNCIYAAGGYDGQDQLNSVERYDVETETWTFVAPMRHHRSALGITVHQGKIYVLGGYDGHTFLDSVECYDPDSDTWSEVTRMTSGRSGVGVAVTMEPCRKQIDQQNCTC
In short: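 AML12 cells got test compound for 24 h over a concentration series (DC50/Dmax) or 100 nM over a time course (DT50). Co-treatments: MG132 5 μM with 100 or 300 nM for 4 h; CQ 20 μM for 18 h, then 100 or 300 nM for 6 h; pomalidomide or TD-165 1 μM for 3 h, then 100 nM for 6 h. KEAP1 was read by western blot (RIPA, SDS-PAGE, PVDF, ECL) with densitometry from three independent experiments.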

KEAP1 [5] = target: T2, KEAP1; test: KEAP1 degradation in primary mouse hepatocytes by western blotting; type: cell-based; conditions: 1 to 1000 nM, 24 h
In short: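 Primary hepatocytes from male C57BL6/N mice were collagenase-perfused and plated in medium 199 with 10% FBS, 10 nM dexamethasone and 23 mM HEPES. […] KEAP1 was read by western blot. DC50 and Dmax came from densitometry of three independent experiments.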

NRF2 [6] = test: Nuclear translocation of NRF2 in AML12 cells; type: cell-based, mouse
In short: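 Nuclear fractionation: AML12 cells got test compound 300 nM for indicated times. Cells were pelleted (4000 G, 4 °C), extracted in nuclear buffer, frozen, then spun at 15,000 G for 20 min. Fractions were BCA-quantified and western blotted (GAPDH cytosolic, Lamin B nuclear loading controls), with densitometry from three independent experiments. Immunofluorescence: 100 or 300 nM for 3 h, 4% PFA, 0.1% Triton X-100, NRF2 stain, DAPI, confocal imaging.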

NRF2 [7] = test: Nuclear translocation of NRF2 in HepG2 cells; type: cell-based, human
[8] = test system: HMOX1, NQO1, GCLC and GCLM (the target genes of NRF2); test: NRF2 target gene expression by qRT-PCR in AML12 cells; type: cell-based, mouse; conditions: AML12, 100 nM
In short: (§2)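 Cells got test compound 100 nM for indicated times. RNA was extracted with TRIzol, reverse-transcribed, and HMOX1, NQO1, GCLC and GCLM were quantified by qRT-PCR. Values were normalized to GAPDH and expressed as relative levels by ΔΔCt.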

[9] = test system: HMOX1, NQO1, GCLC and GCLM (the target genes of NRF2); test: NRF2 target gene expression by qRT-PCR in HepG2 cells; type: cell-based, human; conditions: HepG2, 100 nM
In short: as §2

AML12 cells [10] = test: APAP-induced loss of cell viability; type: cell-based, mouse; conditions: AML12, APAP 15 mM, 24 h, MTT
AML12 cells [11] = test: APAP-induced ROS generation; type: cell-based, mouse; conditions: AML12, APAP 5 mM, 4 h, 300 nM of SD2267
In short: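 AML12 mouse hepatocytes (DMEM/F-12, 10% FBS, ITS-pyruvate, dexamethasone 40 ng/mL) were seeded and exposed the next day to 5 mM APAP with or without test compound. After 4 h, cells were loaded with 50 μM DCF-DA in serum-free medium for 30 min at 37 °C and washed. Fluorescence was read at ex488/em525.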

AML12 cells [12] = test: APAP-induced mitochondrial ROS; type: cell-based, mouse; conditions: AML12, APAP 5 mM, 8 h
In short: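 AML12 cells were exposed to 5 mM APAP with or without test compound for 8 h. They were then stained with 5 μM MitoSOX Red (mitochondrial ROS, red fluorescence) or 0.25 μg/mL JC-1 (green monomer fluorescence, rising as membrane potential falls). Intensities were read by flow cytometry; means ± SEMs, n = 3 per group.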

[13] = test system: primary mouse hepatocytes; test: APAP-induced ROS generation; type: cell-based; conditions: 100 nM 6 h before APAP 20 mM
In short: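 Primary hepatocytes came from 8–10-week male C57BL6/N mice by collagenase perfusion and were cultured in medium 199 with 10% FBS, 10 nM dexamethasone and 23 mM HEPES. The next day cells got test compound 100 nM for 6 h, then 50 μM DCF-DA (serum-free, 30 min, 37 °C), a wash and 20 mM APAP. Fluorescence (ex488/em525) was read every 20 min for 10 h; n = 4 per group.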

[14] = In vivo pharmacokinetics in ICR mice; parameters: species or system mouse; conditions: for AUC / AUC(0-t) / Cmax / MRT / half-life: male, ICR, mouse, plasma
In short: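 Male ICR mice (7–8 weeks, 30–35 g) received test compound at 3 mg/kg IP or PO. Plasma concentration–time profiles were measured and PK parameters were derived by non-compartmental analysis.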

C57BL/6 N male mice = test: Acetaminophen; type: in vivo, mouse
CRBN = CRBN (Homo sapiens, UniProt Q96SW2); test: CRBN protein level in HepG2 cells by western blotting; type: cell-based; conditions: HepG2, 100 or 300 nM, 24 h
Chain of CRBN (Q96SW2 whole entry): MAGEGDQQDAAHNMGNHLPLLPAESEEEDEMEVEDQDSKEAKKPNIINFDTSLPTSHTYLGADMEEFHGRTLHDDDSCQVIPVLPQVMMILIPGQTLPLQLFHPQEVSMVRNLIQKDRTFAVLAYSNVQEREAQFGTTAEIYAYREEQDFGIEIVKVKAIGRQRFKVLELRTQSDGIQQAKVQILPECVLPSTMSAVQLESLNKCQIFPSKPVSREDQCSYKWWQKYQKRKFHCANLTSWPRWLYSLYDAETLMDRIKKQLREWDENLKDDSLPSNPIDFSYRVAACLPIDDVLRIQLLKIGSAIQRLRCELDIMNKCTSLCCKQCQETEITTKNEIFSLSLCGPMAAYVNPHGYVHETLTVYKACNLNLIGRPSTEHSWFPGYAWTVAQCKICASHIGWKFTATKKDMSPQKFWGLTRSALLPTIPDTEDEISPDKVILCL
In short: as §1

[15] = SD2267 3 mg/kg IP 2 h after APAP 250 mg/kg IP, 6 h

CNc1ccccc1C(=O)NCCn1ccc(=O)[nH]c1=O [MANT-uracil, 1-(N-2-MANT-imidoethyl)-uracil]
Kd [1]: 3300 nM

Cc1ccc(C(CC(=O)O)c2cc(OCCCCCCCCNc3cccc4c3C(=O)N(C3CCC(=O)NC3=O)C4=O)c3c(c2)nnn3C)cc1CN1C[C@@H](C)Oc2ccccc2S1(=O)=O (stereo partly drawn) [SD2267]
Ki [2]: 57.7 ± 17.5 nM
Half-life (DT50) of KEAP1 (KEAP1 [3]; HepG2, 100 nM): 2.6 h
reduction of KEAP1 level (KEAP1 [3]): 64%
Dmax at 0.3 µM (KEAP1 [3]; HepG2, read-out: maximum degradation efficacy (Dmax)): 82.3%
DC50 (KEAP1 [3]; read-out: half-maximal degradation concentration (DC50), HepG2, 24 h, 1 to 1000 nM): 8.1 nM
KEAP1 levels in CRBN knockdown cells (KEAP1 [3]; shCRBN #10 HepG2, 100 or 300 nM, 24 h): not affected
KEAP1 degradation in control cells (KEAP1 [3]; shCon HepG2, 100 or 300 nM, 24 h): effectively degraded KEAP1
Half-life (DT50) of KEAP1 (KEAP1 [4]; AML12, 100 nM): 2.2 h
KEAP1 degradation under autophagy inhibition by chloroquine (KEAP1 [4]; AML12, CQ 20 μM 18 h prior to SD2267 100 or 300 nM 6 h): did not abolish
KEAP1 degradation in the presence of pomalidomide or TD-165 (KEAP1 [4]; AML12, POM 1 μM or TD-165 1 μM 3 h prior to SD2267 100 nM 6 h): attenuated
KEAP1 degradation in the presence of MG132 (KEAP1 [4]; AML12, SD2267 100 or 300 nM, MG132 5 μM, 4 h): could not degrade KEAP1
Dmax at 0.3 µM (KEAP1 [4]; AML12, read-out: maximum degradation efficacy (Dmax)): 76.5%
DC50 (KEAP1 [4]; read-out: half-maximal degradation concentration (DC50), AML12, 24 h, 1 to 1000 nM): 16.8 nM
KEAP1 degradation (KEAP1 [5]): dose-dependently degraded
Nuclear NRF2 (nuclear fractionation, western blotting) (NRF2 [6]; AML12, 300 nM, within 3 h): significantly upregulated
amount and nuclear localization of NRF2 (immunofluorescence, confocal microscopy) (NRF2 [6]; AML12, 100 or 300 nM, 3 h): increased
Nuclear NRF2 (nuclear fractionation, western blotting) (NRF2 [7]; HepG2, 100 nM, within 3 h): significantly upregulated
amount and nuclear localization of NRF2 (immunofluorescence, confocal microscopy) (NRF2 [7]; HepG2, 100 or 300 nM, 3 h): increased
mRNA expression levels of HMOX1, NQO1, GCLC and GCLM [8]: significantly increased
mRNA expression levels of NRF2 target genes [9]: significantly increased
cell viability decreased by APAP (AML12 cells [10]): significantly recovered
APAP-induced increase of DCF-DA fluorescence intensity (AML12 cells [11]): significantly attenuated
APAP-induced increment of JC-1 green fluorescence intensity (AML12 cells [12]): significantly reduced
MitoSOX Red fluorescence intensity versus APAP only (AML12 cells [12]): significantly lower
APAP-induced ROS generation [13]: significantly reduced
Tmax ([14]; PO, 3 mg/kg, mice, n = 3, median with range): 80 [60–120] min
AUC ([14]; ip, 3 mg/kg): 7800 ng·h/mL
AUC(0-t) ([14]; ip, 3 mg/kg): 7720 ng·h/mL
Cmax ([14]; ip, 3 mg/kg): 1970 ± 870 ng/mL
MRT ([14]; ip, 3 mg/kg): 4.83 h
half-life ([14]; ip, 3 mg/kg): 3.67 ± 0.283 h
AUC ([14]; po, 3 mg/kg): 597 ng·h/mL
AUC(0-t) ([14]; po, 3 mg/kg): 497 ng·h/mL
Cmax ([14]; po, 3 mg/kg): 172 ± 116 ng/mL
MRT ([14]; po, 3 mg/kg): 12.1 h
half-life ([14]; po, 3 mg/kg): 12.3 ± 1.7 h
oral bioavailability ([14]; oral parameters much lower than those of IP): low oral bioavailability
KEAP1 protein level in the liver compared to APAP (C57BL/6 N male mice; 1 mg/kg IP, western blotting, p = 0.08): a trend towards a decrease
increase of liver protein level of NRF2 and HO-1 versus APAP-only group (C57BL/6 N male mice; 3 mg/kg IP): significantly greater
phosphorylation of JNK induced by APAP in liver (C57BL/6 N male mice; 3 mg/kg IP): significantly reduced
hepatic necrosis (HE staining) (C57BL/6 N male mice; 3 mg/kg, 2 h post-treatment after APAP 250 mg/kg): significantly reduced
liver GSH to GSSG ratio decreased by APAP (C57BL/6 N male mice; 1 or 3 mg/kg IP): significantly and dose-dependently recovered
number of TUNEL-positive cells (C57BL/6 N male mice; APAP + 3 mg/kg of SD2267, 369 in APAP-treated mice, HPF x400): 123 cells per HPF
decrease of APAP-induced serum ALT increase (C57BL/6 N male mice; [15]): ~1.9 fold
decrease of APAP-induced serum AST increase (C57BL/6 N male mice; [15]): ~2.2 fold
CRBN degradation (CRBN): not degraded

Cc1ccc(C(CC(=O)O)c2cc(OCCCCCCCCNc3ccc4c(c3)C(=O)N(C3CCC(=O)NC3=O)C4=O)c3c(c2)nnn3C)cc1CN1C[C@@H](C)Oc2ccccc2S1(=O)=O (stereo partly drawn) [SD2268]
Ki [2]: 8150 ± 5710 nM
reduction of KEAP1 level (KEAP1 [3]): 7%

Cc1ccc(C(CC(=O)O)c2cc(OCCCCNc3cccc4c3C(=O)N(C3CCC(=O)NC3=O)C4=O)c3c(c2)nnn3C)cc1CN1C[C@@H](C)Oc2ccccc2S1(=O)=O (stereo partly drawn) [SD2269]
Ki [2]: 64.8 ± 13.2 nM
reduction of KEAP1 level (KEAP1 [3]): no effect
